Assay [1] addresses T1, Chloroquine resistance transporter (Plasmodium falciparum) (UniProt Q9N623).
T1 sequence (whole entry): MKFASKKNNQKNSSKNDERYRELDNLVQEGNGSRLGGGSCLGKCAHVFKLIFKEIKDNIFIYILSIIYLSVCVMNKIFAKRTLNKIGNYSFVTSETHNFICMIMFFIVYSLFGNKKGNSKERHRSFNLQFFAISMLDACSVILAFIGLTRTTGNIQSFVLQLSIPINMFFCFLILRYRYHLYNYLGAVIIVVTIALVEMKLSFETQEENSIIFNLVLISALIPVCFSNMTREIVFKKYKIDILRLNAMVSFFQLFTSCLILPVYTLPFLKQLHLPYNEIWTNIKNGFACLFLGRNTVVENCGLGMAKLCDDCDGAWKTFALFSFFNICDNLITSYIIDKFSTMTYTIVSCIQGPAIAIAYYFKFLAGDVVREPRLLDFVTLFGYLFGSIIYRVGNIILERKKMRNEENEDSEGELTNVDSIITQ
As to the kind of experiment: Inhibition of chloroquine-sensitive Plasmodium falciparum D10 CRT expressed in Xenopus laevis oocytes plasma membrane assessed as reduction of [3H]-chloroquine transportation at 100 uM after 1 to 2 hrs. It is filed as cell-based. In short, it runs like this: (§1)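 Xenopus oocytes expressing PfCRT of the CQ-resistant (PfCRTCQR) or CQ-sensitive (PfCRTCQS) form. [3H]CQ uptake measured in the presence of reverser at 100 μM extracellular.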

The target in assay [2] is T1, Chloroquine resistance transporter (Plasmodium falciparum). Description: Inhibition of CTR in Plasmodium falciparum C2GC03 expressing wild-type pfcrt allele assessed as increase of accumulation of [3H]-chloroquine level at 1 uM after 1 hr. The method, boiled down: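 Isogenic pfcrt transfectant lines C2GCO3 (wild-type allele), C4Dd2 and C67G8 (CQ-resistance alleles from Dd2 or 7G8). CQ accumulation ratio measured with and without reverser. Expressed as fold increase in accumulation ratio over control.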

For assay [3] the target is unchanged. Description: Inhibition of chloroquine-resistant Plasmodium falciparum Dd2 CRT expressed in Xenopus laevis oocytes plasma membrane assessed as reduction of [3H]-chloroquine transportation at 100 uM after 1 to 2 hrs. The format is cell-based. The method, boiled down:
as §1

Activity calls are given as the source filed them. No cut-off for these calls is given here.

With `CN(C)CCCC(c1ccccn1)c1ccccc1Cl` (racemic), the inhibition result in assay [1], in assay [2] and in assay [3] was “inactive” throughout.

Consider `CCN(CC)CCC(c1ccc(Cl)cc1)c1ccccn1` (racemic), for which the inhibition entry in assay [1], in assay [2] and in assay [3] was “inactive” in each case.

With `CN(C)C/C=C(/c1cccc(Cl)c1)c1ccccn1`, the inhibition entry in assay [1], in assay [2] and in assay [3] was “inactive” throughout.

As to `CN(C)CCC(c1ccc(Cl)cc1)c1ccccn1` (stereo in doubt; form 2), in assay [2], the inhibition entry was “inactive”.

In the case of `CN(C)CCC/C=C(/c1ccc(Cl)cc1)c1ccccn1`, the inhibition result in assay [1], in assay [2] and in assay [3] was “inactive” throughout.

As for `CCN(CC)C/C=C(/c1ccc(Cl)cc1)c1ccccn1`, the inhibition result in assay [1] and in assay [3] was “inactive” throughout.

`CN(C)CC/C=C(\c1ccc(Cl)cc1)c1ccccn1`: the inhibition entry in assay [1], in assay [2] and in assay [3] was “inactive” throughout.

Turning to `N#C/C=C(/c1ccccc1)c1ccccn1`, the inhibition entry in assay [1], in assay [2] and in assay [3] was “inactive” each time.

Turning to `CN(C)CCCC(c1ccc(Cl)cc1)c1ccccn1` (racemic), the inhibition entry in assay [1], in assay [2] and in assay [3] was “inactive” each time.

In the case of `CN(C)CC/C=C(\c1cccc(Cl)c1)c1ccccn1`, the inhibition result in assay [1], in assay [2] and in assay [3] was “inactive” in each case.

In the case of `CN(C)CCCC(c1ccncc1)c1cccc(Cl)c1` (racemic), the inhibition entry in assay [1], in assay [2] and in assay [3] was “inactive” throughout.

For the molecule `CN(C)CC/C=C(/c1ccc(Cl)cc1)c1ccccn1`, the inhibition result in assay [1], in assay [2] and in assay [3] was “inactive” in each case.

`CN(C)CCC/C=C(\c1ccc(Cl)cc1)c1ccccn1`: the inhibition result in assay [1], in assay [2] and in assay [3] was “inactive” each time.

As to `CN(C)CCCC(c1ccccc1)c1ccccn1` (racemic), the inhibition entry in assay [1], in assay [2] and in assay [3] was “inactive” throughout.

For the molecule `CN(C)CCCC(c1cccnc1)c1cccc(Cl)c1` (racemic), the inhibition entry in assay [1], in assay [2] and in assay [3] was “inactive” throughout.

On to `CN(C)C/C=C(\c1cccc(Cl)c1)c1ccccn1`, for which the inhibition result in assay [1], in assay [2] and in assay [3] was “inactive” each time.

With `CN(C)CC/C=C(/c1cccc(Cl)c1)c1ccccn1`, the inhibition entry in assay [1], in assay [2] and in assay [3] was “inactive” throughout.

Turning to `CN(C)CCCCCC(c1ccc(Cl)cc1)c1ccccn1` (racemic), the inhibition result in assay [1], in assay [2] and in assay [3] was “inactive” throughout.

`CN(C)CC/C=C(/c1ccccn1)c1ccccc1Cl`: the inhibition entry in assay [1], in assay [2] and in assay [3] was “inactive” in each case.

As to `CN(C)CCCC(c1cccc(Cl)c1)c1cnccn1` (racemic), the inhibition entry in assay [1], in assay [2] and in assay [3] was “inactive” each time.

Source of the values: ChEMBL document CHEMBL3286244, “Chlorpheniramine Analogues Reverse Chloroquine Resistance in Plasmodium falciparum by Inhibiting PfCRT” (ACS Med Chem Lett, 2014).
